From ChEMBL document CHEMBL4673384, “Studying Histone Deacetylase Inhibition and Apoptosis Induction of Psammaplin A Monomers with Modified Thiol Group” (ACS Med Chem Lett, 2021) come the findings set out here.

Series [1] concerns HL-60. Description: Induction of apoptosis in human HL-60 cells assessed as viable cells at 20 uM incubated for 24 hrs by propidium iodide and annexin-V FITC staining based FACS analysis (reference value: 93.9 %). The format is functional. The settings on record: read-out: Activity. (In general: In flow cytometry, cells or beads pass a laser one at a time.)
Series [2] concerns the target T1, Histone deacetylase 2 (Homo sapiens, UniProt Q92769). Description: Inhibition of HDAC2 in human HL-60 cells assessed as increase in Ac-H3 level at 20 uM incubated for 24 hrs by Western blot analysis. The format is cell-based. In a few lines: (§1)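 Compound given to HL-60 cells for 24 h at the stated concentrations, then lysed. Acetyl-histone H3 and acetyl-α-tubulin levels were read by Western blot, with total H3, α-tubulin or β-actin as references.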

Series [3] relates to HL-60. Description: Induction of apoptosis in human HL-60 cells assessed as necrotic cells at 20 uM incubated for 24 hrs by propidium iodide and annexin-V FITC staining based FACS analysis (reference value: 0.5 %). The format is functional.
Series [4] has as its target T2, Protein deacetylase HDAC6 (Homo sapiens, UniProt Q9UBN7).
T2 sequence (Q9UBN7 whole entry): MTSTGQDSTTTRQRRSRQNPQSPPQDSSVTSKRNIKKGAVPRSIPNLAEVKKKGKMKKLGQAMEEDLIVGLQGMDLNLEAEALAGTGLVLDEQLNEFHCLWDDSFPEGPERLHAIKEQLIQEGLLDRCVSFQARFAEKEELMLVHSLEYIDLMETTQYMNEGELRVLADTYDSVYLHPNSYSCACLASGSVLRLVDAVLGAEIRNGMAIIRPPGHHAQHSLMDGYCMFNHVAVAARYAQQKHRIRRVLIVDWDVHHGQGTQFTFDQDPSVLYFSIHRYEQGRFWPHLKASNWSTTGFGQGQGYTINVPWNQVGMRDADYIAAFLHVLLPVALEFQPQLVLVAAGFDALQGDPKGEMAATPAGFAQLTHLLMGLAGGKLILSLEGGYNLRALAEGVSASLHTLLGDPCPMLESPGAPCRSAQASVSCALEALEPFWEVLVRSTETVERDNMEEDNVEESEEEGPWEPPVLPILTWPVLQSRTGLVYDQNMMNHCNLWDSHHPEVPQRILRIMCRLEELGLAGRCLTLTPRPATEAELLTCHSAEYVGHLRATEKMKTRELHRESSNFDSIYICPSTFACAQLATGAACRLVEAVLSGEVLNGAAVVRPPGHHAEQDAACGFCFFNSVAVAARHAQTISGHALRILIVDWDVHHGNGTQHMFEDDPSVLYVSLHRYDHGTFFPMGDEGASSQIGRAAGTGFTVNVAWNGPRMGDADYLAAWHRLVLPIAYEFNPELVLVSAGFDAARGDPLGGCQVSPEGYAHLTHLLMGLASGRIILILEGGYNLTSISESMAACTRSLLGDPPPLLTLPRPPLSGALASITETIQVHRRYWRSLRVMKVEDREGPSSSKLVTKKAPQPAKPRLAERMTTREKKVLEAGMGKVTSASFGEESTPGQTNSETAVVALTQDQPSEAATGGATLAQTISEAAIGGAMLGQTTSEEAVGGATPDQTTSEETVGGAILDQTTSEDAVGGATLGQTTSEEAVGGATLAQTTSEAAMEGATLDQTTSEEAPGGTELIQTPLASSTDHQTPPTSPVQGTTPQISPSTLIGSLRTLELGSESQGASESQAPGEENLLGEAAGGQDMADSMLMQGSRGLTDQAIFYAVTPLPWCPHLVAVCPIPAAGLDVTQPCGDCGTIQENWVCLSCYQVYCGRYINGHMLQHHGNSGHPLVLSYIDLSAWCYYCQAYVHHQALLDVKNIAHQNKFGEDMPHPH
The experiment in a line: Inhibition of recombinant full length C-terminal FLAG-tagged human HDAC6 expressed in baculovirus infected Sf9 cells using Boc-Lys(Ac)-AMC as substrate preincubated for 15 mins followed by substrate addition and measured after 60 mins by fluorescence based assay.

In series [5] the test system is HL-60. The experiment in a line: Induction of apoptosis in human HL-60 cells assessed as early apoptotic cells at 20 uM incubated for 24 hrs by propidium iodide and annexin-V FITC staining based FACS analysis (reference value: […]). In kind it is functional.
Series [6] deals with Histone deacetylase 3/Nuclear receptor corepressor 2 (HDAC3/NCoR2) (Homo sapiens, UniProt O15379). The experiment in a line: Inhibition of C-terminal His-tagged recombinant human HDAC3 (1 to 428 residues)/N-terminal GST-tagged recombinant human NCoR2 (395 to 489 residues) co-expressed in baculovirus infected Sf9 cells using Boc-Lys(Ac)-AMC as substrate preincubated for 15 mins followed by substrate addition and measured after 60 mins by fluorescence based assay.

The test system of series [7] is HL-60. Description: Growth inhibition of human HL-60 cells after 72 hrs by trypan blue dye based assay. In kind it is functional. To be noted: for GI50: Homo sapiens, HL-60. In a few lines: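 HL-60 leukemia cells were exposed to compound for 72 h. Growth inhibition is reported as IG50 (half the growth inhibition concentration), as means plus SD of three independent experiments.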

In series [8] the test system is HL-60. The experiment in a line: Induction of apoptosis in human HL-60 cells assessed as late apoptotic cells at 20 uM incubated for 24 hrs by propidium iodide and annexin-V FITC staining based FACS analysis (reference value: 3.7 %). The format is functional.
Series [9] concerns the target T1, Histone deacetylase 2. The experiment in a line: Inhibition of recombinant full length C-terminal FLAG-tagged human HDAC2 expressed in baculovirus infected Sf9 cells using Boc-Lys(Ac)-AMC as substrate preincubated for 15 mins followed by substrate addition and measured after 60 mins by fluorescence based assay.
For series [10], the target named is T3, Histone deacetylase 1 (Homo sapiens, UniProt Q13547). The experiment in a line: Inhibition of recombinant full length C-terminal FLAG/His-tagged human HDAC1 expressed in baculovirus infected Sf9 cells using Boc-Lys(Ac)-AMC as substrate preincubated for 15 mins followed by substrate addition and measured after 60 mins by fluorescence based assay.
Series [11] addresses Histone deacetylase 3 (Homo sapiens) (UniProt O15379). Description: Inhibition of HDAC3 in human HL-60 cells assessed as increase in Ac-H3 level at 20 uM incubated for 24 hrs by Western blot analysis. The format is cell-based. The method, boiled down:
as §1
Background: In western blotting, separated proteins are transferred to a membrane and probed.

The target of series [12] is T3, Histone deacetylase 1. Description: Inhibition of HDAC1 in human HL-60 cells assessed as increase in Ac-H3 level at 20 uM incubated for 24 hrs by Western blot analysis. In kind it is cell-based. In a few lines: as §1
Series [13] can be described thus: Antitumor activity against mouse LL/2 cells inoculated in C57BL/6J mouse assessed as reduction of tumor weight at 25 mg/kg, ip administered for 12 days measured at day 14 (reference value: 0.98 +/- 0.07 g). The format is functional, Lewis lung carcinoma. The settings on record: time 12 day.
Series [14] can be described thus: Toxicity in mouse LL/2 cells inoculated C57BL/6J mouse assessed as effect on body weight by measuring end body weight at 25 mg/kg, ip administered for 12 days and measured for every 2 days (reference value: 18.1 +/- 0.2 g). The format is organism-based. The settings on record: in vivo, 288 h, time 12 day.
Series [15] is described as follows: Toxicity in mouse LL/2 cells inoculated C57BL/6J mouse assessed as effect on body weight by measuring initial body weight at 25 mg/kg, ip administered for 12 days measured for every 2 days (reference value: 18.4 +/- 0.4 g). The format is organism-based. To be noted: in vivo, 288 h, time 12 day.

Molecules are shown by their SMILES. Active and inactive are the calls of the source. The rule behind the calls is not given here.

Histone deacetylase 3/Nuclear receptor corepressor 2 (HDAC3/NCoR2), sequence (O15379 whole entry, the tested form may be a part): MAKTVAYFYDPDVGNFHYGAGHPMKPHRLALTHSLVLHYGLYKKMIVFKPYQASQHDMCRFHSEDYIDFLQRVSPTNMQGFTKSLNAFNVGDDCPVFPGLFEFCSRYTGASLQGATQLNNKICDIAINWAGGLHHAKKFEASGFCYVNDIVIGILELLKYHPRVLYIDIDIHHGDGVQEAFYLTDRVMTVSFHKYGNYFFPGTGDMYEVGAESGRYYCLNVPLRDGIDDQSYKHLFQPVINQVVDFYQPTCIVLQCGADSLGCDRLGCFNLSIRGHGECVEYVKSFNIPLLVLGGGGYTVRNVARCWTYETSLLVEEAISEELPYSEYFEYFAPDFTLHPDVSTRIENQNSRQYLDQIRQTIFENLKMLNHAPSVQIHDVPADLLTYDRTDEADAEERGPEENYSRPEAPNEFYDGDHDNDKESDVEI
Histone deacetylase 3/Nuclear receptor corepressor 2 (HDAC3/NCoR2), sequence (Q9Y618 whole entry, further chain, the tested form may be a part): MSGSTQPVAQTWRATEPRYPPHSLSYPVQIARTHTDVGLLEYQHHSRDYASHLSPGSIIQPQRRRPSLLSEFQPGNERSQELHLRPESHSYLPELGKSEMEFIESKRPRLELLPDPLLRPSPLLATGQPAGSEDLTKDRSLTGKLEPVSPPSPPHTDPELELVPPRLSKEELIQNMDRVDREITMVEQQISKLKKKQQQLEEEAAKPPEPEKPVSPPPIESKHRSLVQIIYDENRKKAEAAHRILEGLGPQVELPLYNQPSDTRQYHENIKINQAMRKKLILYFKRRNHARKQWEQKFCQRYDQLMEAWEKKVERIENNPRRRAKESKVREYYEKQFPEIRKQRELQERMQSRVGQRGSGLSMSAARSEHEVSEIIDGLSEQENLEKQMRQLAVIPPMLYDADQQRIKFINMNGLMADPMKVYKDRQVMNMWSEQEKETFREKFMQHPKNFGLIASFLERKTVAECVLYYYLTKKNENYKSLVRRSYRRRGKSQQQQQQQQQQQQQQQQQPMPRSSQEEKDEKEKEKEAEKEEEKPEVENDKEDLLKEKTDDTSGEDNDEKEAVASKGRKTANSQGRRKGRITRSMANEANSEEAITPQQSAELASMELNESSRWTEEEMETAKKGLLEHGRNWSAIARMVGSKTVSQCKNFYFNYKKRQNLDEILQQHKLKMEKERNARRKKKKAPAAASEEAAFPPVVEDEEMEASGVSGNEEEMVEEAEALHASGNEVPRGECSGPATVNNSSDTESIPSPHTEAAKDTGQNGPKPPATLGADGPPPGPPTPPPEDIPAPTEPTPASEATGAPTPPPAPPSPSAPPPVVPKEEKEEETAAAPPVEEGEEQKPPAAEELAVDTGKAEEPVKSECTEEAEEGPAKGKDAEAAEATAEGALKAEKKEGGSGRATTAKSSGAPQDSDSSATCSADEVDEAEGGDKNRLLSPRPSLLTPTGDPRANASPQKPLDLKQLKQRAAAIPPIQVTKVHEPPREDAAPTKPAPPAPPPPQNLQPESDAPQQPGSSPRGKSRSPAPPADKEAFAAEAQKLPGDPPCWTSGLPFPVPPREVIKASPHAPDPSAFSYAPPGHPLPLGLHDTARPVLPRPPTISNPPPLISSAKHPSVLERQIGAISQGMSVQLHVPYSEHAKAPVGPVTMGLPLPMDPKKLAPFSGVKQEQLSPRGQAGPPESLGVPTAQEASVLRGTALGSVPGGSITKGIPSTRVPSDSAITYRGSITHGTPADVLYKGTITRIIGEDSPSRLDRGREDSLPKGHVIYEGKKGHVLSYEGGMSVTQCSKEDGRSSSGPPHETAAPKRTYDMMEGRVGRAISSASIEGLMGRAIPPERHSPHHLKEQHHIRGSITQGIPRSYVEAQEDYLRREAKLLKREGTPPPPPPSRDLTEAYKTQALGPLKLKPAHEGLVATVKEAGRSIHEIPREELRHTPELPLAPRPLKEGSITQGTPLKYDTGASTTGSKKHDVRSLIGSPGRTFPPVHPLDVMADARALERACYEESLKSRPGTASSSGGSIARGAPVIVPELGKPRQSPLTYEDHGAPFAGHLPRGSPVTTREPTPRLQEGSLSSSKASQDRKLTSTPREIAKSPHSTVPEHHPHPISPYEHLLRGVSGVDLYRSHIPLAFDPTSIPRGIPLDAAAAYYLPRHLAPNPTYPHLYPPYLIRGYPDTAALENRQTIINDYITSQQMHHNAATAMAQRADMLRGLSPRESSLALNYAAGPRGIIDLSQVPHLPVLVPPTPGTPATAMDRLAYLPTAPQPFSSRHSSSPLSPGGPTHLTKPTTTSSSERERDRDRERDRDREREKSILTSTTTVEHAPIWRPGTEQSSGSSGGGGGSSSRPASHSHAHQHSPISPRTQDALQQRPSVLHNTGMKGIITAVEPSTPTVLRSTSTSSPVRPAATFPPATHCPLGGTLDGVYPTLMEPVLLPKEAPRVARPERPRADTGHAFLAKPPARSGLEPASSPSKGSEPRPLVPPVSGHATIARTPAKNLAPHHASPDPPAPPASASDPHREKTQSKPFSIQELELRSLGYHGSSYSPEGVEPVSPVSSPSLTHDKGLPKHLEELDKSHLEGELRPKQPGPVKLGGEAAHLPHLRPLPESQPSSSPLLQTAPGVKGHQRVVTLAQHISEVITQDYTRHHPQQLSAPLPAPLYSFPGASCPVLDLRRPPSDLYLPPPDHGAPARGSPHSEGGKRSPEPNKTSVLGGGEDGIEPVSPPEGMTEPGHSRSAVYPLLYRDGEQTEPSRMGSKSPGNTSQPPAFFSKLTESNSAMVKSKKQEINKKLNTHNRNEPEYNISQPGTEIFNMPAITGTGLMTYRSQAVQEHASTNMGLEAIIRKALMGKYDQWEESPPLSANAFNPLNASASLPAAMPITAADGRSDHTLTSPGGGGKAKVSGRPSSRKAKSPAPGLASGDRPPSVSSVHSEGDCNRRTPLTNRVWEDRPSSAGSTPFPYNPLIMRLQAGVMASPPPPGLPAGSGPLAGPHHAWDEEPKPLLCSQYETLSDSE
Histone deacetylase 3 (Homo sapiens), sequence (O15379 whole entry): as the sequence (O15379 whole entry, the tested form may be a part) above
T3 sequence (Q13547 whole entry): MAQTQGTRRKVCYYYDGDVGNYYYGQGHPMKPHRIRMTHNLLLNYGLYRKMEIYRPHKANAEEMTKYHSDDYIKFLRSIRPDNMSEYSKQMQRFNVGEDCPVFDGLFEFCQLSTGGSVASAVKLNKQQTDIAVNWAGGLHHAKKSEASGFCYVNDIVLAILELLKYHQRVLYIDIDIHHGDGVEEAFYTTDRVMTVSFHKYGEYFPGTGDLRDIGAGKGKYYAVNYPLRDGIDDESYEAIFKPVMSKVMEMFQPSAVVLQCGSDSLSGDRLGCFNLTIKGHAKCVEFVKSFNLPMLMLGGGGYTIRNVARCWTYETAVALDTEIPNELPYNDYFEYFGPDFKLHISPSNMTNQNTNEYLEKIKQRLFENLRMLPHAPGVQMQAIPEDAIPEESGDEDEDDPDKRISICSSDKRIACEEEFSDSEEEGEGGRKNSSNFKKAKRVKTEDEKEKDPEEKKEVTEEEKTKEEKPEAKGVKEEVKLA
T1 sequence (Q92769 whole entry): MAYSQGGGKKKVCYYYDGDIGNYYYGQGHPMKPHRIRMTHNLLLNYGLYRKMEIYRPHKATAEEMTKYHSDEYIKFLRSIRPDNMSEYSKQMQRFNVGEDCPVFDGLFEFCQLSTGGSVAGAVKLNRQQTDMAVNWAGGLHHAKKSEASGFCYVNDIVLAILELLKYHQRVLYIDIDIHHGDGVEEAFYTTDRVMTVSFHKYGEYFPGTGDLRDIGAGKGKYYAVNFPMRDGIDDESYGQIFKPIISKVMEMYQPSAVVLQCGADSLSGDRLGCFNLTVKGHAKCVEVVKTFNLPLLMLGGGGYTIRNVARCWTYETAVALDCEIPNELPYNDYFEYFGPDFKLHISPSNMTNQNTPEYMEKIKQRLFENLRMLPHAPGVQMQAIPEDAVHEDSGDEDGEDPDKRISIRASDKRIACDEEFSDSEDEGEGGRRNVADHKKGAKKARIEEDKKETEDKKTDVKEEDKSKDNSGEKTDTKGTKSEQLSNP

By IC50 is commonly meant the concentration needed to halve the response being measured. The term GI50 denotes the concentration at which growth is held to half of that of the control. On to `CCCNC(=O)/C(Cc1ccc(O)c(Br)c1)=N/O`, for which, in the series on HL-60 [1], the viability at 20 µM amounted to 95.5%. Moreover, the inhibition entry (at Histone deacetylase 2 [2]; in series [11]; at Histone deacetylase 1 [12]) was “inactive” throughout. Further, the Activity with HL-60 [3] is on record as 0.2%; in the series on HL-60 [5], 1.8%; in the series with HL-60 [8], 2.5%. Also, the IC50 (in [4]; in series [6]; on Histone deacetylase 2 [9]; on Histone deacetylase 1 [10]) was above 10 µM throughout. In addition, the GI50 in the series on HL-60 [7] turned out to be 13.5 µM.
Turning to `Nc1ccccc1NC(=O)CCNC(=O)/C(Cc1ccc(O)c(Br)c1)=N/O`, the IC50 (in series [4]; in [6]; on Histone deacetylase 2 [9]; at Histone deacetylase 1 [10]) was above 10 µM in each case. In the series with HL-60 [7], this compound gave an IG50 above 40 µM.
In the case of `Nc1ccccc1NC(=O)CNC(=O)/C(Cc1ccc(O)c(Br)c1)=N/O`, the IC50 (in series [4]; in [6]; at Histone deacetylase 2 [9]; on Histone deacetylase 1 [10]) was above 10 µM throughout. Further, the IG50 in the series with HL-60 [7] was above 40 µM.
For `O=C(CCCNC(=O)/C(Cc1ccc(O)c(Br)c1)=N/O)NO`, the IC50 in [4] was above 10 µM; in series [6], above 10 µM; at Histone deacetylase 2 [9], above 10 µM; on Histone deacetylase 1 [10] it was 1.01 µM. This compound also had an IG50 in the series on HL-60 [7] above 40 µM.
With `O=C(CCCCNC(=O)/C(Cc1ccc(O)c(Br)c1)=N/O)NO`, the IC50 in series [4] is 1.29 µM; in series [6] it was 0.249 µM; at Histone deacetylase 2 [9], above 10 µM; at Histone deacetylase 1 [10], 0.436 µM. For the same compound, in the series on HL-60 [7], the IG50 was above 40 µM.
For `Nc1ccccc1NC(=O)CCCCNC(=O)/C(Cc1ccc(O)c(Br)c1)=N/O` the same measures were above 10 µM, 1.43 µM, 9.76 µM, above 10 µM and above 40 µM.
`O=C(NCCO)/C(Cc1ccc(O)c(Br)c1)=N/O`: the viability at 20 µM in the series with HL-60 [1] turned out to be 94.4%. Also, the inhibition result (on Histone deacetylase 2 [2]; in series [11]; on Histone deacetylase 1 [12]) was “inactive” each time. Moreover, the Activity with HL-60 [3] worked out at 0.1%; in the series on HL-60 [5], 1.7%; with HL-60 [8] it was 3.7%. The IC50 (in series [4]; in series [6]; at Histone deacetylase 2 [9]; on Histone deacetylase 1 [10]) was above 10 µM each time. Besides, the GI50 in the series with HL-60 [7] is 20 µM.
`O=C(CCCCCCC(=O)Nc1ccccc1)NO` [VORINOSTAT]: the Activity was found to be 0.55 g in series [13], 18.1 g in [14] and 17.9 g in series [15].
On to `O=C(CNC(=O)/C(Cc1ccc(O)c(Br)c1)=N/O)NO`, for which the IC50 in series [4] was above 10 µM; in [6], 1.23 µM; on Histone deacetylase 2 [9], 9.21 µM; on Histone deacetylase 1 [10] it was 2.93 µM. In the series with HL-60 [7], this compound showed an IG50 above 40 µM.
For the compound `CCCCNC(=O)/C(Cc1ccc(O)c(Br)c1)=N/O`, the IC50 (in [4]; in [6]; on Histone deacetylase 2 [9]; at Histone deacetylase 1 [10]) was above 10 µM in each case. This compound displayed a GI50 with HL-60 [7] of 36 µM.
On to `Nc1ccccc1NC(=O)CCCNC(=O)/C(Cc1ccc(O)c(Br)c1)=N/O`, for which the IC50 in [4] was above 10 µM; in series [6], 1.83 µM; at Histone deacetylase 2 [9], above 10 µM; on Histone deacetylase 1 [10] it was above 10 µM. The IG50 in the series with HL-60 [7] was above 40 µM.
In the case of `O=C(O)CCNC(=O)/C(Cc1ccc(O)c(Br)c1)=N/O`, the viability at 20 µM in the series on HL-60 [1] amounted to 94.2%. Besides, the inhibition result (on Histone deacetylase 2 [2]; in series [11]; at Histone deacetylase 1 [12]) was “inactive” throughout. The Activity in the series on HL-60 [3] is 0.2%; with HL-60 [5] it was 2.2%; in the series on HL-60 [8] it was 3.4%. In addition, the IC50 (in series [4]; in [6]; at Histone deacetylase 2 [9]; on Histone deacetylase 1 [10]) was above 10 µM in each case. Further, halving of growth in the series with HL-60 [7] (GI50) required 11.8 µM.
